Test results published in ChEMBL document CHEMBL4732044, “Discovery of a promising agent IQZ23 for the treatment of obesity and related metabolic disorders” (Eur J Med Chem, 2020).
Activity calls are given as the source filed them. No cut-off for these calls is given here.

Tests used:
3T3-L1 [1] = experiment: Lipid lowering activity in mouse 3T3-L1 cells assessed as reduction in adipogenic cocktail-induced triglyceride levels at 1 uM incubated for 6 days by Oil-red O staining based assay; type: functional, cell-based; conditions: time 6.0 day
How it was run: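 Differentiating 3T3-L1 cells were treated at 1 µM for 6 days, then washed with PBS and fixed in 4% formaldehyde for 1 h. Cells were stained with 0.3% Oil Red O for 30 min at room temperature in the dark and imaged at ×200.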

Mus musculus [2] = experiment: Antiobesity activity in high fat diet-induced obese C57BL/6J mouse model assessed as glucose level at 20 mg/kg, ip administered for every other days for 6 weeks by auto-analyzer method (reference value: 11.8 +/- 1.3 mM); type: functional
How it was run: (§1)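 Male C57BL/6J mice (7–8 weeks) fed HFC diet (60% fat, 1% cholesterol) for up to 14 weeks. From week 9, given 20 mg/kg i.p. every other day for 6 weeks in saline with 10% ethanol and 10% castor oil, or vehicle. Body weight and food intake recorded daily. At end, mice fasted 6 h, anesthetized, and blood collected into EDTA. Plasma chemistry run on an auto-analyzer; insulin by ultra-sensitive ELISA.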

[3] = Clearance in Sprague-Dawley rat at 2 mg/kg, iv up to 24 hrs by LC-MS/MS analysis; type: ADME, organism-based; conditions: in vivo
How it was run: (§2)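 Male SD rats (180–220 g, n = 3) received compound in ethanol/saline (5:95), either intravenously at 2 mg/kg or intragastrically at 5 mg/kg. Plasma was sampled at 0, 0.5, 1, 2, 4, 8, 12 and 24 h. Concentrations were measured by LC-MS/MS, and PK parameters were calculated from the concentration–time data.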

Mus musculus [4] = experiment: Anti-hyperglycemic activity in high fat diet-induced obese C57BL/6J mouse model assessed as decrease in blood glucose level at 20 mg/kg, ip after 6 hrs; type: functional, organism-based
How it was run: (§3)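 C57BL/6J mice fed HFC diet (60% fat, 1% cholesterol). Single i.p. injection of saline or compound at 20 mg/kg. Blood glucose measured with a glucose monitor at 0, 0.5, 1, 2, 4, 8, 12 and 24 h.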

[5] = AUC(0 to infinity) in Sprague-Dawley rat at 2 mg/kg, iv up to 24 hrs by LC-MS/MS analysis; type: ADME, organism-based; parameters: route intravenous, dose 2 mg/kg, time <=24; conditions: in vivo
How it was run: (§4)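 Male Sprague-Dawley rats (180-220 g, n = 3) received a single intravenous dose of 2 mg/kg in ethanol/saline (5:95). Blood was sampled at 0, 30 min, 1, 2, 4, 8, 12 and 24 h after dosing and centrifuged to plasma. Plasma drug levels were measured by LC-MS/MS, and pharmacokinetic parameters were calculated from the concentration-time data.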

3T3-L1 [6] = experiment: Lipid lowering activity in mouse 3T3-L1 cells assessed as adipogenic cocktail-induced triglyceride levels at 1 uM by GPO-POD assay; type: functional, cell-based; conditions: time day <=6
How it was run: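 Confluent 3T3-L1 cells were treated from day 0 in cocktail (IBMX, dexamethasone, insulin) for 3 days, then re-dosed in insulin medium for 3 more days. For dose–response, concentrations were 0–10 µM (0.01, 0.1, 0.3, 1, 3, 10). On day 6, cells were lysed in 0.2% Triton X-100 and TG was measured by GPO-POD and normalized to BCA protein as % of control. EC50 was fitted from the dose–response. N = 4.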

[7] = AUC(0 to t) in Sprague-Dawley rat at 2 mg/kg, iv up to 24 hrs by LC-MS/MS analysis; type: ADME, organism-based; parameters: route intravenous, dose 2 mg/kg, time <=24; conditions: in vivo; how it was run: as §4
3T3-L1 [8] = experiment: Activation of AMPK pathway in mouse 3T3-L1 cells assessed as increase in CPT1beta mRNA expression at 0.3 to 1 uM after 24 hrs by RT-qPCR analysis; type: cell-based; conditions: filed as activator, dose 0.3-1 µM
Mus musculus [9] = experiment: Antiobesity activity in high fat diet-induced obese C57BL/6J mouse model assessed as AST level at 20 mg/kg, ip administered for every other days for 6 weeks by auto-analyzer method (reference value: 341.6 +/- 23.8 U/L); type: functional; how it was run: as §1
Mus musculus [10] = experiment: Anti-hyperglycemic activity in high fat diet-induced obese C57BL/6J mouse model assessed as decrease in blood glucose level at 20 mg/kg, ip; type: functional, organism-based; conditions: time hrs <=24, TDE = time-dependent effect; how it was run: as §3
Mus musculus [11] = experiment: Antiobesity activity in high fat diet-induced obese C57BL/6J mouse model assessed as cholesterol level at 20 mg/kg, ip administered for every other days for 6 weeks by auto-analyzer method (reference value: 6.2 +/- 0.3 mM); type: functional; how it was run: as §1
3T3-L1 [12] = experiment: Activation of AMPK pathway in mouse 3T3-L1 cells assessed as increase in TFAM mRNA expression at 0.3 to 1 uM after 24 hrs by RT-qPCR analysis; type: cell-based; conditions: filed as activator, dose 0.3-1 µM
[13] = Apparent volume of distribution in Sprague-Dawley rat at 2 mg/kg, iv up to 24 hrs by LC-MS/MS analysis; type: ADME, organism-based; conditions: in vivo, read-out: Vz; how it was run: as §2
3T3-L1 [14] = experiment: Inhibition of mouse 3T3-L1 cells adipocyte differentiation assessed as reduction in adipogenic cocktail-induced PPARgamma protein expression at 0.3 to 1 uM after 24 hrs by Western blot analysis; type: functional, cell-based; conditions: dose 0.3-1 µM
How it was run: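 3T3-L1 preadipocytes were exposed to adipogenic cocktail with compound (0.3 or 1 µM) and harvested on day 1. Lysates were resolved by SDS-PAGE, immunoblotted (primary antibody overnight at 4 °C, HRP secondary) and quantified by densitometry normalized to actin.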

Mus musculus [15] = experiment: Antiobesity activity in high fat diet-induced obese C57BL/6J mouse model assessed as creatinine level at 20 mg/kg, ip administered for every other days for 6 weeks by auto-analyzer method (reference value: 14.9 +/- […]); type: functional; how it was run: as §1
Mus musculus [16] = experiment: Antiobesity activity in high fat diet-induced obese C57BL/6J mouse model assessed as TG level at 20 mg/kg, ip administered for every other days for 6 weeks by auto-analyzer method (reference value: 1.2 +/- 0.02 mM); type: functional; how it was run: as §1
3T3-L1 [17] = experiment: Lipid lowering activity in mouse 3T3-L1 cells assessed as adipogenic cocktail-induced triglyceride levels at 1 uM after 6 to 9 days by GPO-POD assay relative to control; type: functional; conditions: time 6-9 day
How it was run: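 3T3-L1 cells were differentiated (cocktail on days 0–3, insulin thereafter) with 1 µM compound present during defined windows (days 0–3, 3–6, 6–9, or 0–3/0–6/0–9). TG was measured at day 9 by GPO-POD after Triton X-100 lysis and sonication. TG was normalized to BCA protein and expressed as % of differentiated control.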

3T3-L1 [18] = experiment: Activation of AMPK pathway in mouse 3T3-L1 cells assessed as increase in NRF2 mRNA expression at 1 uM after 24 hrs by RT-qPCR analysis; type: cell-based; conditions: filed as activator
3T3-L1 [19] = experiment: Activation of AMPK pathway in mouse 3T3-L1 cells assessed as increase in ACSL mRNA expression at 1 uM after 24 hrs by RT-qPCR analysis; type: cell-based; conditions: filed as activator
[20] = Clearance in Sprague-Dawley rat at 2 mg/kg, iv up to 24 hrs by LC-MS/MS analysis; conditions: in vivo
C2C12 = experiment: Activation of AMPK pathway in mouse C2C12 cells assessed as increase in glucose uptake at 1 uM after 6 hrs in presence of insulin by 2-NBDG/Hoechst 33342 staining based Confocal microscopic method; type: cell-based; conditions: filed as activator
How it was run: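 C2C12 myoblasts kept in DMEM with 10% FBS and 1% penicillin/streptomycin at 37 °C under 5% CO2.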

In the case of `COc1ccc2[nH]c(-c3nc(NCCCCN4CCCC4)c4ccccc4n3)c(C=O)c2c1`, the Activity (3T3-L1 [1]) is reported as “Active”, the Activity (Mus musculus [2]) is reported as 9.3 mM and the clearance [3] is reported as 107 mL/min/kg. For the same molecule, the Activity (Mus musculus [4]) was “Active”, the AUC(0-inf) [5] was 314 ng·h/mL and the Activity (3T3-L1 [6]) was “Dose-dependent effect”. For the same molecule, the AUC(0-t) at 24 h [7] was 308 ng·h/mL, the Activity (3T3-L1 [8]) was “Active” and the Activity (Mus musculus [9]) was 163.7 U/L. For the same molecule, the Activity (Mus musculus [10]) was “Tde”, the Activity (Mus musculus [11]) was 4.7 mM and the Activity (3T3-L1 [12]) was “Active”. The Vd [13] was 40.7 L/kg, the inhibition (3T3-L1 [14]) was “Active” and the Activity (Mus musculus [15]) was 14.5 µM. For the same molecule, the Activity (Mus musculus [16]) was 0.92 mM and the Activity (3T3-L1 [17]) was 35.3%.
For `CN(C)CCCNc1nc(-c2[nH]c3ccccc3c2C=O)nc2ccccc12`, the Activity (3T3-L1 [18]) was “Active”, the Activity (3T3-L1 [19]) was “Active” and the clearance [20] was 125 mL/min/kg. The Activity (C2C12) was “Active”.
